Measured values: ChEMBL document CHEMBL1671641, “1,5-benzodiazepines, a novel class of hepatitis C virus polymerase nonnucleoside inhibitors” (Antimicrob Agents Chemother, 2008)

Assays:
Hepatitis C virus [1] = assay: Antiviral activity against Hepatitis C virus infected in cells assessed as log reduction in viral RNA level from baseline at 4500 mg administered BID for 14 days by Replicon Assays; type: functional, Hepacivirus hominis
[2] = target: T1, DNA polymerase alpha catalytic subunit (Homo sapiens, UniProt P09884); assay: Inhibition of human DNA polymerase alpha
T1 sequence (P09884 whole entry): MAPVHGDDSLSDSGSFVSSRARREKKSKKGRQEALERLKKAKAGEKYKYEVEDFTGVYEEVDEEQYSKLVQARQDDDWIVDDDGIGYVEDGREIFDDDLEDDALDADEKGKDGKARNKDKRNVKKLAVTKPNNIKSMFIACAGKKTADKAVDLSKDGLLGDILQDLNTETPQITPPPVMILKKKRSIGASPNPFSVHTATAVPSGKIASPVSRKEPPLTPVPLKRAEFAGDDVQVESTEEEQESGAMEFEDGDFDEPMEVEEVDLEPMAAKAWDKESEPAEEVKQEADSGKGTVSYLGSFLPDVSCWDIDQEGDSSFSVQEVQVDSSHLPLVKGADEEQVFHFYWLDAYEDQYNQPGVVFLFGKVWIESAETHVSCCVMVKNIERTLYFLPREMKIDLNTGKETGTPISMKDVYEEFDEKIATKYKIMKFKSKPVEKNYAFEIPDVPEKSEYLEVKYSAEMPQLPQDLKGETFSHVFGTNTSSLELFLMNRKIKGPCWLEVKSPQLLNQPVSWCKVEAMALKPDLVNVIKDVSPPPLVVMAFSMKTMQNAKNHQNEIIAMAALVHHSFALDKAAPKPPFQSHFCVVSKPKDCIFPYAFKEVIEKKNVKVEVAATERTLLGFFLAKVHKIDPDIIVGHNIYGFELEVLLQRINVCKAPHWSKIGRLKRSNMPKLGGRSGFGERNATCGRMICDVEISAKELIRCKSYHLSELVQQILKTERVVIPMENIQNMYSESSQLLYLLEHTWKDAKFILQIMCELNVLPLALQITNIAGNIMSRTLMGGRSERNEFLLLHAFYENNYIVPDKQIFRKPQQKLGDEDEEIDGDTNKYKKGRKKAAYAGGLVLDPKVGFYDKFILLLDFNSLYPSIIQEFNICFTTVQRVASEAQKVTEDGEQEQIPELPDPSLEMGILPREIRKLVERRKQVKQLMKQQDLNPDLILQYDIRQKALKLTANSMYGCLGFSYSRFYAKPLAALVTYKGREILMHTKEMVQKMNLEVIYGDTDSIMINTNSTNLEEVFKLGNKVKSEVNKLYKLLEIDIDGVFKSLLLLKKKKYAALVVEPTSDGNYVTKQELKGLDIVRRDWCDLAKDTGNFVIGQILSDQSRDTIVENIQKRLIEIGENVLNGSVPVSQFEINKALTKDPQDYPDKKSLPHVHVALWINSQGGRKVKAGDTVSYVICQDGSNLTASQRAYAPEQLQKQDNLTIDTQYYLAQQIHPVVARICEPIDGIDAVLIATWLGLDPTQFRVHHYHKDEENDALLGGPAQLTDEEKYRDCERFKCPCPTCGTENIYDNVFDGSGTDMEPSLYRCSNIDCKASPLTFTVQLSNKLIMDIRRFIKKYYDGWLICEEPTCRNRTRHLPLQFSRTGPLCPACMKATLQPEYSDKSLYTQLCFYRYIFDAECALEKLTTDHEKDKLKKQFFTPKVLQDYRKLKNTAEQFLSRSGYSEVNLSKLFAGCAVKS
Procedure, shortened: (§1)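 Each enzyme–compound pair was tested in duplicate over 0.8 to 100 μM, with 100 μM as the highest dose. Each run included a no-inhibitor control, a solvent dilution (0.016 to 2% DMSO) and the relevant reference inhibitor. Percent inhibition at 100 μM was recorded for polymerase γ.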

[3] = Cytotoxicity against LTR-Luc transfected human MT4 cells […] after 3 days by ATPLite assay; type: cell-based
[4] = Cytotoxicity against CMV-Luc transfected human HuH7 cells after 5 days; type: cell-based, Huh-7; conditions: CMV-Luc transfected HuH7 cells
Hepatitis C virus [5] = assay: Inhibition of Hepatitis C virus 1b J4 recombinant NS5B Cdelta 21 RNA dependent RNA polymerase overexpressed in Escherichia coli BL21 (DE3); design: species or system Hepatitis C virus subtype 1b
[6] = target: Human immunodeficiency virus type 1 reverse transcriptase (Human immunodeficiency virus 1, UniProt Q72547); assay: Inhibition of Human immunodeficiency virus 1 reverse transcriptase expressed in Escherichia coli by scintillation proximity assay
Procedure, shortened: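 N-terminal His6 HIV-1 RT was expressed in E. coli BL21(DE3), induced overnight at 37°C with 0.4 mM IPTG. The homodimer was purified by Ni-NTA and heparin chromatography. Activity was measured by scintillation proximity assay at 2.5 nM enzyme, with efavirenz as reference inhibitor.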

[7] = Inhibition of Dengue virus RNA-dependent RNA polymerase; procedure, shortened: as §1
Hepatitis C virus [8] = assay: Antiviral activity against Hepatitis C virus 1b infected in human HuH7 cells assessed as inhibition of viral replication after 3 days by luciferase reporter assay; type: functional, organism-based, Hepacivirus hominis, genotype 1b, Huh-7; conditions: Hepatitis C virus, genotype 1b, Huh-7, 72 h
Procedure, shortened: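 HCV 1b subgenomic luciferase reporter replicon (clone ET) cells, 2,500 per well, were exposed to a nine-point 1/4 dilution series for 3 days. Replication was read as luciferase activity. Values are means ± SD from 2 to 23 independent experiments run in quadruplicate.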

DNA polymerase beta = DNA polymerase beta (Homo sapiens, UniProt P06746); assay: Inhibition of human DNA polymerase beta; procedure, shortened: as §1
[9] = target: T2, DNA polymerase subunit gamma-1 (Homo sapiens, UniProt P54098); assay: Inhibition of human DNA polymerase gamma; procedure, shortened: as §1
T2 sequence (P54098 whole entry): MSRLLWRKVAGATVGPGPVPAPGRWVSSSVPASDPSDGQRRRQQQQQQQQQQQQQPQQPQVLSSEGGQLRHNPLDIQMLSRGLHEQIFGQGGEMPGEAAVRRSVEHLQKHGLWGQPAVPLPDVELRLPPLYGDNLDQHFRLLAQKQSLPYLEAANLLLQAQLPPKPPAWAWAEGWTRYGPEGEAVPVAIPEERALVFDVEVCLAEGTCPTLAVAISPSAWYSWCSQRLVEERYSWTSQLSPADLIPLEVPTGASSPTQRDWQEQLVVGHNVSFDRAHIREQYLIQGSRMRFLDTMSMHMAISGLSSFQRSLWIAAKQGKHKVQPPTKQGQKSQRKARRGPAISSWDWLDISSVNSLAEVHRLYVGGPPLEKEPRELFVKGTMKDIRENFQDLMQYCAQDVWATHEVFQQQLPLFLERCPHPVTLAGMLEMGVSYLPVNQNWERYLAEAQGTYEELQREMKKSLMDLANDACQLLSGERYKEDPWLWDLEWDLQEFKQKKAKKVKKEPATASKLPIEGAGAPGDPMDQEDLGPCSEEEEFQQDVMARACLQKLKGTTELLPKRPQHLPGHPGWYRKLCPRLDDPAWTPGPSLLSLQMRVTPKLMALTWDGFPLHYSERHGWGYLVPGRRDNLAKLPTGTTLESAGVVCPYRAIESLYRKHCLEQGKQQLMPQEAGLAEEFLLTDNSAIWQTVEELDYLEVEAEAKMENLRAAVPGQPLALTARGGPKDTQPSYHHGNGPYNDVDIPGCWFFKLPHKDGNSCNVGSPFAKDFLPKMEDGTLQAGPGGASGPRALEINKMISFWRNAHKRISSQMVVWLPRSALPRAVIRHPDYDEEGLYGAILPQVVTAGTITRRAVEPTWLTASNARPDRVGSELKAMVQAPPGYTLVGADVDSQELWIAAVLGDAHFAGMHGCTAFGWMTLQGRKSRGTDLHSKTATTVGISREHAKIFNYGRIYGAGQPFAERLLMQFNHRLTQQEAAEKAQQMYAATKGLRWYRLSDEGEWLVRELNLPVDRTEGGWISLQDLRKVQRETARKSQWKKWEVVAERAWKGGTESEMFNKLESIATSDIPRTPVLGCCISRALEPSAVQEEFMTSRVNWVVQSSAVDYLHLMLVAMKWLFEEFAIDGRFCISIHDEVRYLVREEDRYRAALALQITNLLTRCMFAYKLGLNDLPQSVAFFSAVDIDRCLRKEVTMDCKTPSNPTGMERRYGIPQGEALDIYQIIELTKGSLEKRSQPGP

[10] = target: T3, DNA polymerase subunit gamma-1 (Homo sapiens) (UniProt P54098); assay: Inhibition of human DNA polymerase gamma at 100 uM; procedure, shortened: as §1
T3 sequence (whole entry): T2 sequence (P54098 whole entry)

SMILES	FC (Hepatitis C virus [1])	IC50 [2] [µM]	CC50 at 72 h [3] [µM]	CC50 at 120 h [4] [µM]	IC50 (Hepatitis C virus [5]) [µM]	IC50 [6] [µM]	IC50 [7] [µM]	EC50 (Hepatitis C virus [8]) [µM]	IC50 (DNA polymerase beta) [µM]	IC50 [9] [µM]	inhibition [10] [%]
[N-]=[N+]=N[C@]1(CO)O[C@@H](n2ccc(N)nc2=O)[C@H](O)[C@@H]1O [4'-AZIDOCYTIDINE]	3.7										
COc1ccc(C2C3=C(CC(C)(C)CC3=O)Nc3ccccc3N2C(C)=O)cc1OCc1ccccc1 (centres undefined)		> 100	32	32	7.9	> 32	> 100	12.3	> 100	> 100	
CC(=O)N1c2ccccc2NC2=C(C(=O)CC(C)(C)C2)C1c1ccc(Cl)cc1Cl (centres undefined)		> 100	32	32		> 32	> 100	> 32	> 100	> 100	30
